The entries come from a sample that favours hits as a whole.
UPR CHOP act: activators of apoptotic CHOP UPR arm, primary screen, cell-based, CHO-CHOP luciferase reporter, luminescence, uHTS; UPR activation; percent of tunicamycin response over DMSO baseline; activation, % at 10 µM; actives 0.34% (n = 330,000); AID 449763, 2010;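 active = at 10 µM dose, activation of 40% or more, normalized to positive control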
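Test system: CHO CHOP reporter cells. Input: 500 CHO-CHOP cells per well. Medium: F12 with 10% FBS. Technique: luciferase luminescence. Measure: percent activation relative to tunicamycin control. Dosing: 10 µM compound, 0.5% DMSO. Timing: 16-18 h cell attachment, then 6 h compound exposure, 37 °C.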
XBP1 UPR activ: activators of adaptive XBP1 UPR arm, primary screen, cell-based, CHO-XBP1 luciferase reporter, luminescence, uHTS | IRE1-XBP1 UPR activation; percent of tunicamycin response, DMSO as zero | activation, % at 20 µM | actives 0.33% (n = 330,000);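 active = versus positive control, 20 µM dose yields 30% or more activation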
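Material: CHO-XBP1 cells stably carrying IRE1-XBP1-driven luciferase reporter / Amount: 1000 cells per well / Compound: 20 µM, 1% DMSO / Times: 6 h treatment, 37 °C / Detection: luciferase luminescence / Measure: % activation of reporter signal versus tunicamycin and DMSO controls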
Beta2AR agonist: beta2AR agonists driving receptor internalization, primary screen, cell-based, FAP fluorogen, flow cytometry. response, % (concentration not given with the values). actives 0.43% (n = 340,000). AID 504454, 2011. Beta-2 adrenergic receptor (Homo sapiens), P07550. Am2.2-beta2AR cells;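 active = response above a set limit, near 3 SD of response in nonfluorescent compounds, cut at about 42% in these data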
Target sequence (P07550 whole entry, looked up): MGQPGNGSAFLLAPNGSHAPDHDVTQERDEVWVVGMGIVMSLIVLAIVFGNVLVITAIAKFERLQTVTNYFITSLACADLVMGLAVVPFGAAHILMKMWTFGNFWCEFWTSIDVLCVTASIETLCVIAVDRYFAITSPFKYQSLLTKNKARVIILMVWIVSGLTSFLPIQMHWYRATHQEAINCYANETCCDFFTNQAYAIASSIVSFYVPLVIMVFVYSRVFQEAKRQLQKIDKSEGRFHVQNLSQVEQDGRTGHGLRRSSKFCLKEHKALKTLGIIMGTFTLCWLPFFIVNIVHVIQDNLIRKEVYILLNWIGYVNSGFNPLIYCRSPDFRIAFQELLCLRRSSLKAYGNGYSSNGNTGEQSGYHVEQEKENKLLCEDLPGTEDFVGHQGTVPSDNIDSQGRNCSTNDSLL
Dynein cargo inh: inhibitors of GR-EGFP nuclear translocation, primary screen, dynein cargo transport inhibitor project, imaging, high-content, 3617.4 mouse cells; test concentration mostly 20 µM; stimulated with dexamethasone, 1 µM; stronger effect = lower value; z-score, hits read low; actives 0.47% (n = 220,000);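 active = plate z-score of nuclear minus cytoplasmic receptor signal below a set negative limit, without overly bright fluorescence or cell loss, cut at about -3.5 in these data, passing the limit was not always enough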;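 also: z-score of nuclear minus cytoplasmic ring GR-EGFP intensity difference per well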
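Also added – dexamethasone, 1.0 µM final · Buffer or medium – tet-free, stripped-serum medium · Schedule – induction 48 h, compound 1 h, agonist 30 min · Detection – formaldehyde fixation, Hoechst nuclear stain, 10x automated fluorescence imaging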
CHOP inhibitor: inhibitors of CHOP promoter induction, primary screen, cell-based, unfolded protein response, luciferase reporter. CHO-K1 CHOP-promoter luciferase, tunicamycin-induced, 15-18 h. inhibition, % at 10 µM. actives 3.8% (n = 220,000);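 active = compounds that reduced the stress-induced luciferase reporter signal by more than about 70% of percent inhibition, limit read from the data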
p-CIP stab down: p/CIP-EGFP fusion destabilizers, primary screen, fluorescence, F442A cells | decrease of EGFP signal, % at 10 µM | AID 1984, 2009 | 16 h | actives 0.01% (n = 290,000);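 active = EGFP signal decrease of at least 30% at 10 µM or well 3 SD below plate mean, unless failing retest; inactive = the rest, including hits failing retest or dose response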
CHOP confirm: retest of CHOP induction inhibitors, confirmation, cell-based; inhibition, % at 10 µM; shares compounds with CHOP inhibitor; AID 504437, 2011; actives 45% (n = 2,100); CHO-CHOP promoter luciferase reporter, tunicamycin-induced, luminescence;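 active = mean of three repeat readings of reporter signal inhibition above a set limit, cut at about 70% in these data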
UPR CHOP confirm: activators of apoptotic CHOP UPR arm, confirmation, cell-based, CHO-CHOP luciferase reporter, single concentration. shares compounds with UPR CHOP act. CHO-CHOP cells, CHOP-luciferase reporter luminescence; percent of tunicamycin response, DMSO as zero. activation, % at 10 µM. actives 64% (n = 1,000). AID 463112, 2010; in the data active = activation above about 33%
XBP1 UPR conf: IRE1-XBP1 UPR arm activators, confirmation, cell-based, CHO-XBP1 luciferase reporter, luminescence, single concentration; actives 63% (n = 1,000); shares compounds with XBP1 UPR activ; activation, % at 20 µM;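 active = reporter signal at least 30% of the positive control's activation in two or more of four replicate wells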
A number is an active result; 0 = inactive; - = not tested or not shown.

SMILES	UPR CHOP act	XBP1 UPR activ	Beta2AR agonist	Dynein cargo inh	CHOP inhibitor	p-CIP stab down	CHOP confirm	UPR CHOP confirm	others
Cc1ccc(C)c(NC(=O)CN(C)C(=O)c2cc3ccccc3o2)c1	0	0	0	0	0	0	-	-
O=[N+]([O-])c1cc(S(=O)(=O)C(F)(F)F)ccc1Sc1nc2ccccc2[nH]1	43	0	0	0	108	0	124	0
CC(C)c1cc(C(=O)O)n(-c2ccccc2)n1	0	0	0	0	0	0	-	-
O=[N+]([O-])c1ccc(-c2nn(-c3ccccc3)cc2/C=N/n2c(-c3cccs3)n[nH]c2=S)cc1	0	41	0	0	102	0	101	-	XBP1 UPR conf=0
N#C/C(=C\c1ccc([N+](=O)[O-])o1)C(=O)Nc1ccc(F)cc1	166	0	0	0	108	0	106	156
CCCNC(=O)c1ccc2c(=O)c(O)c(-c3ccc(C)cc3)[nH]c2c1	0	0	0	0	0	0	-	-
CC1(C)CC(=O)C(=Cc2cn(-c3ccccc3)nc2-c2ccc(Cl)cc2)C(=O)C1	288	0	0	0	105	0	0	221
CCN(CC)C(=O)c1cccc(NC(=O)c2cc(-c3ccccn3)nc3ccccc23)c1	0	0	0	-	-	-	-	-
Cc1ccc(C=NNc2nc3c([nH]2)c(=O)n(C)c(=O)n3C)cc1	-	-	0	-	-	-	-	-
COC(C[C@H](O)CC(=O)[C@H](C)OCc1ccccc1)OC	0	0	0	0	0	0	-	-
NC(=O)CC(NC(=O)Cc1cccc2ccccc12)c1ccc(NCCOc2ccccc2)c([N+](=O)[O-])c1 (stereo unspecified)	0	48	0	0	101	0	112	-	XBP1 UPR conf=39
O=C(C#Cc1ccccc1)c1cccc([N+](=O)[O-])c1	293	0	67	0	107	0	0	197
CC(C)(C)OC(=O)NCCCC[C@H](NC(=O)c1[nH]cnc1C(=O)Nc1ccc(CNC(=O)OC(C)(C)C)cc1)C(=O)OC(C)(C)C	0	0	-	0	0	0	-	-
CCOC(=O)[C@H]1[C@H]2COc3ccc(Br)cc3[C@@H]2N2C(=O)[C@H](C)NC(=O)[C@@]12C	0	0	0	-	-	-	-	-
O=C(COC(=O)CNS(=O)(=O)c1cc(C(F)(F)F)ccc1Cl)NC1CC1	0	0	0	-	-	-	-	-
COc1ccccc1-c1cc(C(F)(F)F)nc(S(=O)(=O)CCCC(=O)NCc2ccc(F)cc2)n1	124	0	0	0	100	0	0	271
COc1cc(NC(=O)c2ccco2)c(C(=O)OCC(=O)c2c[nH]c3ccccc23)cc1OC	0	131	0	0	107	0	0	-	XBP1 UPR conf=152
COC(=O)Cn1c(=O)c2c(nc3n2CC(C)CN3c2ccc(C)c(C)c2)n(C)c1=O (stereo unspecified)	0	0	0	0	0	0	-	-
CC(NC(=O)/C(C#N)=C/c1ccc(Cl)c([N+](=O)[O-])c1)c1ccccc1 (stereo unspecified)	63	0	-	0	105	0	94	0
CCN(CC)CCn1c(SCC(=O)Nc2ccc(F)cc2)nc2c(sc3ccccc32)c1=O	0	166	-	0	104	0	90	-	XBP1 UPR conf=228
Cc1cccc(Cn2cc(/C=C/[N+](=O)[O-])c3ccccc32)c1	50	53	0	0	102	0	0	218
O=C(NCC1OCCc2ccccc21)c1ccc(NC(=O)c2ccc(Cl)cc2)cc1 (stereo unspecified)	0	38	0	0	103	0	0	-	XBP1 UPR conf=0
COc1ccc(N/C(N)=N/c2nc(C)c(Cc3ccccc3)c(=O)[nH]2)cc1	0	0	0	-	-	0	-	-
O=C(COc1ccc(/C=N/NC(=O)c2cc3ccccc3o2)cc1Cl)Nc1ccccc1	51	0	0	0	108	0	0	0
Cc1cc([N+](=O)[O-])nn1CCCC(=O)NC1CCCCC1	0	0	0	0	0	0	-	-
SMILES	UPR CHOP act	XBP1 UPR activ	Beta2AR agonist	Dynein cargo inh	CHOP inhibitor	p-CIP stab down	CHOP confirm	UPR CHOP confirm	others
CCCOC(=O)c1cccc(Nc2nc(-c3cccnc3)nc3ccccc23)c1	0	32	0	0	96	0	0	-	XBP1 UPR conf=58
O=C1C(Cc2ccccc2)Nc2ncnc(N3CCCCC3)c2N1Cc1ccc(Cl)cc1 (stereo unspecified)	0	0	0	-	-	-	-	-
Cc1ccc(Oc2c(C(N)=O)cc([N+](=O)[O-])cc2[N+](=O)[O-])cc1	64	0	57	0	108	0	0	0
COc1ccccc1Nc1nnc(SCC(=O)NC(=O)Nc2ccc3c(c2)OCCO3)s1	0	52	0	0	104	0	0	-	XBP1 UPR conf=49
O=C(O)c1ccc(-n2c(/C=C/c3cccc([N+](=O)[O-])c3)nc3ccccc3c2=O)cc1	0	0	0	-	-	0	-	-
CC(=O)C(=Cc1ccc(C(=O)O)cc1)C(C)=O	0	0	0	0	0	0	-	-
COc1ccccc1-c1cn[nH]c1-c1ccc(OCc2ccc([N+](=O)[O-])cc2)cc1O	0	42	0	0	99	0	0	-	XBP1 UPR conf=0
COc1ccc(-c2[nH]c(-c3ccc(Cl)cc3)nc2SCC(=O)Nc2nccs2)cc1	0	46	0	0	98	0	0	-	XBP1 UPR conf=0
CC1=NOC(=O)/C1=C\c1ccc(-c2cccc(Cl)c2)o1	115	0	101	0	102	0	0	190
Cc1nn(Cc2c(Cl)cccc2Cl)c(C)c1NC(=O)c1cn(-c2ccccc2)nc1-c1ccccc1	146	78	0	0	109	0	106	76	XBP1 UPR conf=85
O=C1C=CC(=O)C(C2=C3C(=O)N(CCc4ccccc4)CC(=O)N3CCC2)=C1	131	0	-	0	105	0	0	49
O=C(/C=C/c1ccc(-c2ccccc2)o1)c1ccccc1	93	0	0	0	98	0	0	0
C=Cn1cc[n+](CC(=O)c2ccc(Cl)c(Cl)c2)c1	0	0	0	-	-	0	-	-
COCc1cc(C)nc(OCC(=O)N/N=C/c2ccco2)c1C#N	0	0	0	0	0	0	-	-
CCn1c(=O)c(C(=O)CN2CCN(S(=O)(=O)c3ccccc3)CC2)c(N)n(Cc2ccccc2)c1=O	0	0	0	0	0	0	-	-
COc1ccc(/C=N/NC(=S)Nc2ccccc2[N+](=O)[O-])cc1O	-	-	0	0	0	0	-	-

Screens (PubChem BioAssay)
